Data set [1] is described as follows: Induction of NO release from the compound in phosphate buffer at pH 7.4 at 0.1 mM incubated for 15 to 300 mins measured every 15 mins for 120 mins and every 30 mins for remaining time by Griess assay. It counts as physicochemical. As to conditions: pH 7.4, 100 µM. The method in brief:
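Compound at 0.1 mM in PBS pH 7.4 containing 2% DMSO and 5.0 mM L-cysteine, incubated at 37 °C for 15–300 min. Sampled every 15 min up to 120 min, then every 30 min. Samples (2 mL) mixed with Griess reagent, 37 °C 10 min, absorbance at 540 nm. NO quantified against nitrite standards; means per time point.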
A general note: Nitrite, measured by Griess reagent, commonly stands in for NO production.

The nature of data set [2]: Antiplatelet activity in rabbit platelet rich plasma assessed as inhibition of ADP-induced aggregation at 1 mM treated for 5 mins before ADP challenge by turbidimetry. It counts as functional. As to conditions: Oryctolagus cuniculus. The method in brief:
(§1)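 Rabbit PRP (low-speed spin 500 rpm 10 min; PPP from 3000 rpm 10 min as reference) pre-treated in duplicate with vehicle, reference drug or compound for 5 min, then ADP 10 µM final at 37 °C for 5 min. Aggregation followed by optical density (Born turbidimetry). % inhibition versus vehicle-treated ADP-exposed controls; IC50 by nonlinear regression, top concentration 1.0 mM. Mean ± S.D., n = 4.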

Data set [3] in a line: Aqueous solubility of the compound. It counts as physicochemical. The following applies: buffer.
A short description of data set [4]: Antiplatelet activity in rabbit platelet rich plasma assessed as inhibition of ADP-induced aggregation at 1 mM treated for 5 mins before ADP challenge by turbidimetry in presence of endogenous NO scavenger hemoglobin. As to conditions: Oryctolagus cuniculus. The format is functional. The gist of the method:
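Rabbit PRP exposed to compound at 1.0 mM for 5 min at 37 °C together with hemoglobin 20 µM (NO scavenger), then challenged with ADP 10 µM. Aggregation monitored turbidimetrically. Inhibition relative to vehicle-treated ADP-exposed controls. Mean ± SD from several independent experiments; Student's t test.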

Data set [5] can be described thus: Antiplatelet activity in rabbit platelet rich plasma assessed as inhibition of ADP-induced aggregation treated for 5 mins before ADP challenge by turbidimetry. The format is functional. The following applies: Oryctolagus cuniculus. The gist of the method:
as §1

Molecules are shown by their SMILES.

Broadly, the inhibition is the percentage by which the read-out fell short of the control. What is called IC50 is the midpoint of a concentration-inhibition curve.

Consider `CCCCC(OC(=O)CN1CCOCC1)c1ccccc1C(=O)Oc1ccc(/C=C/C(=O)NCCO[N+](=O)[O-])cc1.Cl` (centres undefined), for which, in data set [1], the Activity was found to be 0.043 µg/mL.

For the molecule `CCCCC(OC(=O)CN(CC)CC)c1ccccc1C(=O)Oc1ccc(/C=C/C(=O)NCCO[N+](=O)[O-])cc1OC.Cl` (centres undefined), the inhibition at 1000 µM amounted to 83% in data set [2] and 54.4% in data set [4]. Moreover, the solubility result in data set [3] was “soluble”. Besides, the Activity in data set [1] is 0.057 µg/mL. Also, the IC50 in data set [5] was determined as 54.4 µM.

On to `CCCCC(OC(=O)CN1CCCCC1)c1ccccc1C(=O)Oc1ccc(/C=C/C(=O)NCCO[N+](=O)[O-])cc1OC.Cl` (centres undefined), for which the inhibition at 1000 µM in data set [2] was determined as 83%. Also, in data set [1], the Activity came out at 0.06 µg/mL. The IC50 in data set [5] stood at 39.4 µM.

For `CCCCC(OC(=O)CN1CCCCC1)c1ccccc1C(=O)Oc1ccc(/C=C/C(=O)NCCO[N+](=O)[O-])cc1.Cl` (centres undefined), in data set [2], the inhibition at 1000 µM amounted to 82.4%. Further, the solubility result in data set [3] is “soluble”.

For the molecule `CCCCC(OC(=O)CN(CC)CC)c1ccccc1C(=O)Oc1ccc(/C=C/C(=O)NCCCO[N+](=O)[O-])cc1.Cl` (centres undefined), the inhibition at 1000 µM in data set [2] was determined as 82.1%. Moreover, in data set [3], the solubility entry is listed as “soluble”.

For `CCCCC(OC(=O)CN(CC)CC)c1ccccc1C(=O)O` (centres undefined), the inhibition at 1000 µM in data set [2] was found to be 67.2%.

In the case of `COc1cc(/C=C/C(=O)NCCO[N+](=O)[O-])ccc1O`, the inhibition at 1000 µM in data set [2] turned out to be 51.3%.

Consider `CCCCC(OC(C)=O)c1ccccc1C(=O)Oc1ccc(/C=C/C(=O)NCC(C)O[N+](=O)[O-])cc1OC` (centres undefined), for which the Activity in data set [1] was determined as 0.027 µg/mL.

As for `CCCCC(OC(C)=O)c1ccccc1C(=O)Oc1ccc(/C=C/C(=O)NCCO[N+](=O)[O-])cc1` (centres undefined), the Activity in data set [1] came to 0.022 µg/mL.

As to `CCCCC1OC(=O)c2ccccc21` (racemic) [RAC-3-N-BUTYLPHTHALIDE], the inhibition at 1000 µM in data set [2] came out at 67.8%.

As for `CC(=O)Oc1ccccc1C(=O)O` [ASPIRIN], in data set [2], the inhibition at 1000 µM stood at 68.5%.

Values taken from ChEMBL document CHEMBL1799981, “Synthesis and evaluation of nitric oxide-releasing derivatives of 3-n-butylphthalide as anti-platelet agents” (Bioorg Med Chem Lett, 2011).
